Measurements as given in PubChem BioAssay AID623969 (Broad Institute, 2012).
Several values for one entry are separate records, joined by “and”; a condition that tells them apart may be missing. Equal entries are not always repeated.

System: S. cerevisiae growth in glycerol medium, OD600, 48 h
Experiment: S. cerevisiae growth inhibition in glycerol medium, dose response, OD600, powder samples, set 3 (AID 623969)
In short: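 Material: S. cerevisiae yeast on glycerol | Timing: Compound exposure 48 h at 30 °C, static, humidified | Dosing: Pinned compound dilution series | Technique: Optical density at 600 nm | Benchmarks: Amphotericin B at 10 µM as positive control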

Going from C/C=C/[C@@H]1[C@H]2C[C@@H](C)CC[C@@H]2C(C)=C[C@H]1C(=O)c1c(O)c(-c2ccc(O)cc2)c[nH]c1=O to CCOC(=O)N1C(=O)C2(CCCCC2)N(c2ccc(F)cc2)C1=S, the AC50 falls from 0.0335 µM to 0.00561 µM (6-fold).

CCOC(=O)N1C(=O)C2(CCCCC2)N(c2ccccc2)C1=S and CCOC(=O)N1C(=O)C2(CCCCC2)N(c2cccc(C)c2)C1=S are within 1.5-fold of each other in AC50: 0.02 µM for the first, 0.0276 µM for the second.

Going from CC1/C=C/C=C\C=C\C=C\C=C\C=C\C=C\C(O[C@H]2OC(C)C(O)C(N)C2O)CC2OC(O)(CC(O)CC(O)C(O)CCC(O)CC(O)CC(=O)OC(C)C(C)C1O)CC(O)C2C(=O)O (stereo partly drawn) to CCOC(=O)N1C(=O)C2(CCCCC2)N(c2ccc(Cl)cc2)C1=S, the AC50 falls from 0.234 µM to 0.00826 µM (28-fold).

For CCOC(=O)N1C(=O)C2(CCCCC2)N(c2ccc(C#N)cc2)C1=S, the AC50 was 0.00481 µM.

With CCOC(=O)N1C(=O)C2(CCCCC2)N(c2ccc(C)cc2)C1=S the AC50 was 0.015 µM and 0.0136 µM.
